# Screens deposited in PubChem BioAssay by several laboratories.
# Many of the other results were omitted from the sample, so hits are more common in it than they were.
# PTK2B oligo ant: antagonists of human Pyk2 oligomerization | 99,000 tested, 0.83% active | z-score (the deposit names both 25 µM and 10 µM) | Q293 cells, Pyk2 FERM NanoBiT luminescence; hits give low values | Q14289 | AID 1347419;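 active = Z-score of -3 or lower, scaled per plate to the spread of control and sample wells; inactive = z-score above -3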;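 note: negative z-score means lost luminescence so less FERM oligomerization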
# Fibroblast inh: blocks proliferation of human lung fibroblasts; LL 47 human lung fibroblast viability, ATP luminescence; hits give low values; viability, % at 10 µM; 85,000 tested, 1.1% active;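 active = viability at or below 50% in the single dose screen; inactive = viability above 50%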;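 note: compound exposure lasted 72 h before the ATP readout; 100% = median luminescence of untreated cell-only wells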
#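 Test system: LL 47 human lung fibroblasts / Incubation: 72 h compound exposure at 37 °C after overnight plating / Technique: luminescent ATP detection, CellTiter-Glo / Compound dosing: 0.1% DMSO in all compound wells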
# PTEN del growth: suppresses growth of cells with PTEN deletion. HCT116 PTEN-null viability, CellTiter-Glo, 60 h; hits give low values. viability, % at 10 µM. 140,000 tested, 1.2% active;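 active = viability at or below a set limit, 4 SD under the median of all tested compounds, cut at about 3.7% in these data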;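 note: PTEN knockout HCT116 line with beta catenin targeted HCT116 as companion control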
# bCat KO growth: beta-catenin-lacking colon tumor cell growth suppression; HCT116 beta-catenin knockout viability, CellTiter-Glo, 60 h; hits give low values; 140,000 tested, 1.5% active; viability, % at 10 µM;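 active = viability at or under a set limit, the compound median less 4 SD, cut at about 6% in these data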;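 note: 0% = Hyamine 1622 control at 20 µM and 100% = untreated cell control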
# H69AR inhibit: blocks growth of human H69AR lung tumor cells. H69AR lung tumor viability, ATP luminescence, 72 h; hits give low values. viability, % at 10 µM. 85,000 tested, 6% active. AID 598;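 active = viability at or below 40%; inactive = viability above 40%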;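 note: multidrug resistant small cell line overexpressing MRP-1 efflux transporter; 100% = mean luminescence of untreated control wells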
# HUVEC inhibit: blocks proliferation of human endothelial cells | HUVEC proliferation, CellTiter-Glo luminescence, 72 h; hits give low values | viability, % at 10 µM (by protocol) | 86,000 tested, 1.1% active | AID 648;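 active = viability at or below 30%; inactive = viability above 30%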;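 note: 100% = median luminescence of DMSO-only cell control wells on each plate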
# * = called active by the depositor; · = not tested or not shown.
SMILES,PTK2B oligo ant,Fibroblast inh,PTEN del growth,bCat KO growth,H69AR inhibit,HUVEC inhibit
COc1cc(CNCCc2ccc(S(N)(=O)=O)cc2)ccc1OCC(=O)NC1CCCCC1,0.02,·,85,81,·,·
O=C(CC(Nc1ccc(F)cc1)c1ccccc1)c1ccccc1 (configuration not stated),·,·,3.4*,8,·,·
COc1ccccc1OCC(O)Cn1c(=N)n(Cc2ccccc2)c2ccccc21 (configuration not stated),0.87,60,8,5.2*,51,36
COCCn1nnnc1C(c1cc2cc(C)ccc2[nH]c1=O)N1CCCCCC1 (configuration not stated),0.07,104,106,95,72,97
COc1cc(-c2cc(OC)c3c(C)oc(C)c3c(=O)c2)ccc1O,-0.25,86,55,47,30*,72
Cc1ccccc1S(=O)(=O)Cc1ccc(C(=O)N2CCN(c3ncccn3)CC2)o1,-0.2,99,94,95,77,93
CC(C)(C)Sc1nc(O)cc(=O)[nH]1,0.18,94,94,98,107,89
N#Cc1c(NC(=O)CCN2C(=O)c3ccccc3C2=O)oc(-c2ccccc2)c1-c1ccccc1,0.38,·,94,104,·,·
CN(CC(=O)Nc1ccc(C#N)cc1)Cc1ccc(Cl)cc1,0.36,102,68,79,98,96
Cc1ccc(C(=O)NCCc2nnc(SCC(=O)Nc3nc(-c4ccccc4)cs3)n2C)cc1,1.6,58,0.8*,1.0*,43,75
O=c1[nH]c2cc3c(cc2cc1C(c1nnnn1C1CCCC1)N1CCCc2ccccc21)OCCO3 (configuration not stated),0.16,98,·,·,93,88
CCOC(=O)c1c(NC(=O)c2ccco2)n(C2CCCCC2)c2nc3ccccc3nc12,-1.6,105,65,71,36*,96
